Here are results for nine molecules from ChEMBL document CHEMBL3046733, “Comparative toxicity of selected organophosphate insecticides against resistant and susceptible clones of the greenbug, Schizaphis graminum (Homoptera: aphididae)” (J Agric Food Chem, 2000).

Values after ≈ are worked out from the molar mass of the structure shown.

The subject of experiment [1] is Schizaphis graminum. Put plainly: Insecticidal activity against organophosphate-resistant clone of Schizaphis graminum OR1 adult or last-instar nymphs assessed as insect mortality after 8 hr. The class given is functional. The settings on record: OR1, 8 h.
Experiment [2] concerns Schizaphis graminum. Put plainly: Insecticidal activity against organophosphate-susceptible clone of Schizaphis graminum OSS adult or last-instar nymphs assessed as insect mortality after 8 hr. It is filed as functional.
The test system of experiment [3] is Schizaphis graminum. Put plainly: Insecticidal activity against organophosphate-resistant clone of Schizaphis graminum OR2 adult or last-instar nymphs assessed as insect mortality after 8 hr. The class given is functional. The following applies: OR2, 8 h.
The test system of experiment [4] is Schizaphis graminum. Nature of the experiment: Resistance index, ratio of LC50 for organophosphate-resistant clone of Schizaphis graminum OR1 adult or last-instar nymphs to LC50 for organophosphate-susceptible clone of Schizaphis graminum OSS adult or last-instar nymphs. The class given is functional. Further details: reference not given here.
Experiment [5] has as its system Schizaphis graminum. Put plainly: Resistance index, ratio of LC50 for organophosphate-resistant clone of Schizaphis graminum OR2 adult or last-instar nymphs to LC50 for organophosphate-susceptible clone of Schizaphis graminum OSS adult or last-instar nymphs. It is filed as functional. Further details: reference not given here.
The target in experiment [6] is T1, Acetylcholinesterase (Schizaphis graminum, UniProt Q9BMJ1). Nature of the experiment: Inhibition of AChE in organophosphate-resistant clone of Schizaphis graminum OR1 adult or last-instar nymphs homogenates assessed as bimolecular rate constant pre-incubated with compound for 2 min at 25 degC before addition of ATC and DTNB solution. Summed up:
(§1)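 Clones mass-reared on whole sorghum plants (hybrid NC+ 160) at 25 ± 2 °C with a 16:8 h L/D photoperiod. Greenbug AChE was preincubated with an organophosphate oxon inhibitor for 2 min at 25 °C. Residual AChE activity was then measured as a percentage of an inhibitor-free control.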

The target of experiment [7] is T1, Acetylcholinesterase. Put plainly: Inhibition of AChE in organophosphate-susceptible clone of Schizaphis graminum OSS adult or last-instar nymphs homogenates assessed as bimolecular rate constant pre-incubated with compound for 2 min at 25 degC before addition of ATC and DTNB solution. Summed up:
as §1

Experiment [8] addresses Acetylcholinesterase (Schizaphis graminum) (UniProt Q9BMJ1). Put plainly: Resistance index, ratio of bimolecular rate constant Ki for AChE in rganophosphate-resistant clone of Schizaphis graminum OR2 to bimolecular rate constant Ki for AChE in organophosphate-susceptible clone of Schizaphis graminum OSS.
The target of experiment [9] is T1, Acetylcholinesterase. Nature of the experiment: Inhibition of AChE in organophosphate-resistant clone of Schizaphis graminum OR2 adult or last-instar nymphs homogenates assessed as bimolecular rate constant pre-incubated with compound for 2 min at 25 degC before addition of ATC and DTNB solution. The method, boiled down: as §1
In experiment [10] the target is Acetylcholinesterase (Schizaphis graminum) (UniProt Q9BMJ1). Nature of the experiment: Resistance index, ratio of bimolecular rate constant Ki for AChE in rganophosphate-resistant clone of Schizaphis graminum OR1 to bimolecular rate constant Ki for AChE in organophosphate-susceptible clone of Schizaphis graminum OSS.
Sequence of Acetylcholinesterase (Schizaphis graminum) (Q9BMJ1 as listed by the source): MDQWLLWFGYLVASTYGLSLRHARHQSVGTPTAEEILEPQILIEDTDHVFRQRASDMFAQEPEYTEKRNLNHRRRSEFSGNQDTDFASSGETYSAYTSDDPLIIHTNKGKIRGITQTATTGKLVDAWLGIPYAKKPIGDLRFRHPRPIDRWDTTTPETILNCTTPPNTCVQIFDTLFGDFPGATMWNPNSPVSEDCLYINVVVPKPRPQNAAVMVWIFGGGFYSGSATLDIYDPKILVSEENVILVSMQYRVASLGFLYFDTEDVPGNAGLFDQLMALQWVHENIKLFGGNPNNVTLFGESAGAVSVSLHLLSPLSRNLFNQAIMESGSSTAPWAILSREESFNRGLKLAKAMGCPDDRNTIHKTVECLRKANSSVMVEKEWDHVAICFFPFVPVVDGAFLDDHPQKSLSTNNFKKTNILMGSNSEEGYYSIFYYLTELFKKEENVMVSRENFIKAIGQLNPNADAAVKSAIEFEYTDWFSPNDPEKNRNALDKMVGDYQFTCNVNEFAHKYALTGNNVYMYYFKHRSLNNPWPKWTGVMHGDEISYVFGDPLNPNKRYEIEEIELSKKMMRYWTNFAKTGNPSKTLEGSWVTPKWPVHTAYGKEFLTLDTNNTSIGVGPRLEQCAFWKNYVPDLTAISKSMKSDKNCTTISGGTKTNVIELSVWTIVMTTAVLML

T1 sequence (Q9BMJ1 whole entry): as the sequence (Q9BMJ1 as listed by the source) above

One may read the LC50 as the concentration that kills 50% of the test population. Regarding `CCOP(=S)(OCC)Oc1nc(Cl)c(Cl)cc1Cl` [CHLORPYRIFOS], the LC50 in the experiment on Schizaphis graminum [1] came out at 0.39 µg/mL (≈ 1.11 µM); with Schizaphis graminum [2], 0.036 µg/mL (≈ 0.103 µM); in the experiment on Schizaphis graminum [3] it was 1.96 µg/mL (≈ 5.59 µM). The RatioLC50 turned out to be 10.6 in the experiment with Schizaphis graminum [4] and 53.8 in the experiment on Schizaphis graminum [5].
With `COP(=O)(OC)Oc1ccc([N+](=O)[O-])cc1` [DIMETHYL 4-NITROPHENYL PHOSPHATE], the Ki worked out at 0.0225 M⁻¹ s⁻¹ at Acetylcholinesterase [6], 0.0483 M⁻¹ s⁻¹ at Acetylcholinesterase [7] and 0.0217 M⁻¹ s⁻¹ on Acetylcholinesterase [9]. Further, the results for the Ratio in experiment [8] and in [10] were 2.2 and 2.1, respectively.
Consider `CCOP(=S)(OCC)SCCSCC` [DISULFOTON], for which the LC50 was 6.37 µg/mL (≈ 23.2 µM) with Schizaphis graminum [1], 0.16 µg/mL (≈ 0.583 µM) in the experiment with Schizaphis graminum [2] and 15.1 µg/mL (≈ 55 µM) in the experiment with Schizaphis graminum [3]. For the same molecule, the RatioLC50 is 39.6 in the experiment with Schizaphis graminum [4] and 93.7 with Schizaphis graminum [5].
Consider `COP(=S)(OC)Oc1ccc([N+](=O)[O-])cc1` [METHYL PARATHIONE], for which the LC50 came to 0.34 µg/mL (≈ 1.29 µM) with Schizaphis graminum [1], 0.031 µg/mL (≈ 0.118 µM) in the experiment on Schizaphis graminum [2] and 1.27 µg/mL (≈ 4.83 µM) with Schizaphis graminum [3]. Further, the values for the RatioLC50 in the experiment with Schizaphis graminum [4] and with Schizaphis graminum [5] were 11.1 and 41.3, respectively.
For `CNC(=O)CSP(=O)(OC)OC` [Omethoate], the values for the Ki at Acetylcholinesterase [6], on Acetylcholinesterase [7] and at Acetylcholinesterase [9] were 0.0207 M⁻¹ s⁻¹, 0.077 M⁻¹ s⁻¹ and 0.0222 M⁻¹ s⁻¹, respectively. Moreover, the results for the 50% lethal concentration (LC50) with Schizaphis graminum [1], in the experiment on Schizaphis graminum [2] and in the experiment on Schizaphis graminum [3] were 8.01 µg/mL (≈ 37.6 µM), 0.21 µg/mL (≈ 0.985 µM) and 6.28 µg/mL (≈ 29.5 µM), respectively. Moreover, the Ratio worked out at 3.5 in [8] and 3.8 in experiment [10]. In addition, the results for the RatioLC50 in the experiment with Schizaphis graminum [4] and in the experiment on Schizaphis graminum [5] were 38.9 and 30.6, respectively.
With `CCOP(=O)(OCC)Oc1ccc([N+](=O)[O-])cc1` [PARAOXON], the Ki stood at 0.0135 M⁻¹ s⁻¹ on Acetylcholinesterase [6], 0.0237 M⁻¹ s⁻¹ at Acetylcholinesterase [7] and 0.012 M⁻¹ s⁻¹ at Acetylcholinesterase [9]. For the same molecule, the Ratio in [8] was determined as 2; in experiment [10], 1.8.
Consider `CCOP(=S)(OCC)Oc1ccc([N+](=O)[O-])cc1` [PARATHION], for which the values for the LC50 with Schizaphis graminum [1], with Schizaphis graminum [2] and in the experiment with Schizaphis graminum [3] were 8.07 µg/mL (≈ 27.7 µM), 0.2 µg/mL (≈ 0.687 µM) and 64.8 µg/mL (≈ 222 µM), respectively. Further, the RatioLC50 is recorded as 40.8 in the experiment with Schizaphis graminum [4] and 326.9 in the experiment on Schizaphis graminum [5].
Take `CCOP(=O)(OCC)SCCSCC` [demeton S]: the Ki is 0.0437 M⁻¹ s⁻¹ on Acetylcholinesterase [6], 0.0575 M⁻¹ s⁻¹ at Acetylcholinesterase [7] and 0.0447 M⁻¹ s⁻¹ at Acetylcholinesterase [9]. The Ratio in [8] and in [10] was 1.3 in each case.
For the molecule `CCSCCSP(=O)(OC)OC` [demeton-S-methyl], the Ki at Acetylcholinesterase [6] came to 0.0685 M⁻¹ s⁻¹; on Acetylcholinesterase [7] it was 0.101 M⁻¹ s⁻¹; at Acetylcholinesterase [9], 0.0725 M⁻¹ s⁻¹.
